Screening results from PubChem BioAssay.
Compounds with a hit are over-represented: about 2.5% of the library has one in this group of screens.
MEKK2 WT-MEK5: raises or lowers MEK5 binding to wildtype human MEKK2 PB1 domain; AID 1531; 290,000 compounds, 1.1% hits; Q9Y2U5; bead flow cytometry, Alexa488-MEK5 binding to MEKK2 WT; actives lie on both sides; binding response (% of control), % at 10 µM; in the data active means binding response below about 67% or above about 130%
MEKK2 mut-MEK5: signal of MEK5 binding to mutant human MEKK2 PB1 domain; bead flow cytometry, Alexa488-MEK5 binding to MEKK2 mutant; 290,000 compounds, 0.35% hits; percent response, % at 10 µM; in the data active means percent response above about 24%, passing the limit was not always enough
ABCB1 block: inhibitors of human ABCB1 transporter, ABCG2 counter-screen; P08183; CCRF-Adr cells, JC-1 efflux, flow cytometry; inhibition, % at 6.6 µM; 190,000 compounds, 0.067% hits; in the data active means inhibition above about 40%;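 further: 0% = vehicle and 100% = reference inhibitor; higher value means more JC-1 retained so stronger ABCB1 efflux block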
ABCG2 inh: blocks JC-1 efflux by human ABCG2 transporter | Q9UNQ0 | IgMXP3 cells, flow cytometry | 190,000 compounds, 0.1% hits | inhibition, % at 6.6 µM;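 active means inhibition above 80%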;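 further: 0% = DMSO and 100% = nicardipine control wells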
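Test system: ABCG2 IgMXP3 and barcoded ABCB1 CCRF-Adr cell mix; Schedule: cells with compound and JC-1, 10 min at 25 °C, rotating, no wash; Technique: flow cytometry of retained JC-1 fluorescence; Measure: % inhibition of efflux relative to nicardipine and DMSO; Controls: nicardipine high and DMSO low controls.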
MEKK3 PB1 HTS: raises or lowers MEK5 binding to the human MEKK3 PB1 domain. Q99759. bead-based flow cytometry, Alexa488-MEK5 binding to MEKK3; actives lie on both sides; 0 = blocked by unlabeled MEK5, 100 = vehicle. binding response (% of control), % at 10 µM. 290,000 compounds, 1.4% hits;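 active means binding response more than 3 SD above or below the average of its plate-row segment, actives on both sides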;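 further: Alexa488 bead fluorescence after subtracting the streptavidin-only scavenger bead signal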
Target sequence (Q99759 whole entry, looked up, the tested form may be a part): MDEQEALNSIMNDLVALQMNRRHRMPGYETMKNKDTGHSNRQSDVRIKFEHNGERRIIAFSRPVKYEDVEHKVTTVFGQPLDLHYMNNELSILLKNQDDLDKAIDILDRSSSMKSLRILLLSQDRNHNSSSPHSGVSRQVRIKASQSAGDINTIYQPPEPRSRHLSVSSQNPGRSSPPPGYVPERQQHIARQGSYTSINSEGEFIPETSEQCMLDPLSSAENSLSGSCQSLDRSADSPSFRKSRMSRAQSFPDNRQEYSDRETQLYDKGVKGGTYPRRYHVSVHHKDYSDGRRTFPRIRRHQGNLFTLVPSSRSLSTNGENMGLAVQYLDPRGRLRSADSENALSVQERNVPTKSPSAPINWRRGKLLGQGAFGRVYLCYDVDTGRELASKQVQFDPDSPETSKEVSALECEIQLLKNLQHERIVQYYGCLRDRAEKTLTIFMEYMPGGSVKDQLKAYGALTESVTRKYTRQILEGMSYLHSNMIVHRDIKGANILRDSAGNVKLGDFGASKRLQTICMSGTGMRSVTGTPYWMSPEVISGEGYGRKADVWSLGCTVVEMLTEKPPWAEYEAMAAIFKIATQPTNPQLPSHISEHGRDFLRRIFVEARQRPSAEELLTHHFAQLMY
Efflux pump inh: blocks antifungal efflux pumps in multiplex yeast assay; S. cerevisiae Candida pump triplex, Nile Red efflux; inhibition, % at 10 µM; 330,000 compounds, 0.44% hits; AID 485275;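 active means plate passing quality check with inhibition over a set limit, or well fluorescence over plate mean plus 4 SD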;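 further: Nile Red retained in pooled yeast measured as flow cytometry median fluorescence; 0% = buffer negative control and 100% = Enniatin B positive control; higher means more Nile Red kept so more efflux inhibition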
Starred values were filed as active, the others as inactive.

CCN(CC)CCN(C(=O)c1ccc2c(c1)CCCC2)c1nc2ccc(C)cc2s1 was read as MEKK2 WT-MEK5 148*, MEKK2 mut-MEK5 31*, MEKK3 PB1 HTS 108 and Efflux pump inh 0.
O=C(Nc1cc2cccc([N+](=O)[O-])c2oc1=O)c1cccs1 was read as MEKK2 WT-MEK5 -8.0*, MEKK2 mut-MEK5 1, ABCB1 block 0, ABCG2 inh 3, MEKK3 PB1 HTS 87 and Efflux pump inh 0.
`Cn1cc(CN2CCC(n3nccc3NC(=O)c3ccccc3Cl)CC2)c2ccccc21` gave MEKK2 WT-MEK5 155*, MEKK2 mut-MEK5 19, MEKK3 PB1 HTS 103 and Efflux pump inh 0.
CN1C(=O)/C(=C\c2ccccc2F)Sc2ccc(C(=O)NC3CCN(Cc4ccccc4)CC3)cc21 was read as MEKK2 WT-MEK5 168*, MEKK2 mut-MEK5 20, MEKK3 PB1 HTS 104 and Efflux pump inh 0.
Cc1[nH][nH]c(=O)c1C(c1cc2c(cc1Br)OCO2)c1c(C)[nH][nH]c1=O was read as MEKK2 WT-MEK5 23*, MEKK2 mut-MEK5 36, ABCB1 block 1, ABCG2 inh -1, MEKK3 PB1 HTS 103 and Efflux pump inh 0.
Cc1cccc2nc(-c3cccnc3)c(NCCC(C)C)n12 was read as MEKK2 WT-MEK5 -11*, MEKK2 mut-MEK5 2, ABCB1 block 2, ABCG2 inh 6, MEKK3 PB1 HTS 95 and Efflux pump inh 0.
`Cc1oc(-c2cccc(Cl)c2)nc1CN1CCC(C(=O)NCCCN2CC(C)CC(C)C2)CC1` (stereo not drawn) gave MEKK2 WT-MEK5 139*, MEKK2 mut-MEK5 18, MEKK3 PB1 HTS 101 and Efflux pump inh 0.
Screening Cc1cc(C)nc(SCC(=O)N2CCCCC2)n1 returned MEKK2 WT-MEK5 -2.0*, MEKK2 mut-MEK5 14, ABCB1 block 0, ABCG2 inh 1, MEKK3 PB1 HTS 91 and Efflux pump inh 0.
`O=C(O)c1cccc(CN2C(=O)SC(Nc3ccccc3)C2=O)c1` (stereo not drawn) gave MEKK2 WT-MEK5 94, MEKK2 mut-MEK5 -1, ABCB1 block 0, ABCG2 inh 0, MEKK3 PB1 HTS 92 and Efflux pump inh 0.
Screening Cn1nnnc1SCC(=O)NC(=O)c1cccc([N+](=O)[O-])c1 returned MEKK2 WT-MEK5 87, MEKK2 mut-MEK5 -4, MEKK3 PB1 HTS 86 and Efflux pump inh 0.
COc1ccc(NCC(=O)N/N=C/C=C\c2ccccc2)cc1 was read as MEKK2 WT-MEK5 98, MEKK2 mut-MEK5 1, ABCB1 block 0, ABCG2 inh 6, MEKK3 PB1 HTS 98 and Efflux pump inh 0.
`Oc1ccccc1Nc1nc(NCc2ccco2)c2ccccc2n1` gave MEKK2 WT-MEK5 117, MEKK2 mut-MEK5 15, MEKK3 PB1 HTS 103 and Efflux pump inh 0.
`O=C(O)c1cccnc1Sc1ccccc1Cl` gave MEKK2 WT-MEK5 29*, MEKK2 mut-MEK5 9, MEKK3 PB1 HTS 97 and Efflux pump inh 0.
CN1/C(=C\C=C2/SC(=S)N(CC(=O)O)C2=O)C(C)(C)c2ccccc21 was read as MEKK2 WT-MEK5 805*, MEKK2 mut-MEK5 880*, ABCB1 block 0, ABCG2 inh -1, MEKK3 PB1 HTS 145* and Efflux pump inh 0.
CC(C)c1c(C(=O)N/N=C/c2ccc(C(F)(F)F)cc2)nnn1-c1nonc1N was read as MEKK2 WT-MEK5 92, MEKK2 mut-MEK5 -4, MEKK3 PB1 HTS 96 and Efflux pump inh 0.
Screening CC(=O)NCc1ccc(C(=O)O)cc1 returned MEKK2 WT-MEK5 85, MEKK2 mut-MEK5 -20, MEKK3 PB1 HTS 91 and Efflux pump inh 0.
`O=C1/C(=C/c2c[nH]c3ccccc23)CCC/C1=C\c1c[nH]c2ccccc12` gave MEKK2 WT-MEK5 81, MEKK2 mut-MEK5 96*, ABCB1 block 0, ABCG2 inh -2, MEKK3 PB1 HTS 89 and Efflux pump inh 1.
CCN1C(=O)[C@H]2[C@@H](c3ccc(-c4ccc(C(C)=O)cc4)cc3)N3CCC[C@@]3(C(=O)OC)[C@H]2C1=O was read as Efflux pump inh 0.
